# SKN-1 inh – suppressors of acrylamide-induced Pgst-4::GFP reporter in worms, primary screen, SKN-1 inhibitor project, whole organism, uHTS, GFP/RFP fluorescence ratio, strain VP596; AID 624304, 2012; C. elegans VP596 Pgst-4::GFP/RFP ratio, 24 h; hit rate 0.49% among 360,000; inhibition, % at 21.8 µM;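 active = interference check ratio from 0.5 to 1.5 plus GFP to RFP signal ratio inhibition reaching or exceeding a fixed threshold, cut at about 30% in these data, passing the limit was not always enough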
# DNMT1 inh – human DNMT1 methyltransferase inhibitors, primary screen, biochemical, molecular beacon, fluorescence, HinP1I cleavage, uHTS; hit rate 0.83% among 360,000; inhibition (reported as % activation of signal), % at 10 µM; in the data active = inhibition above about 50%
# SUMO1-SIM PPI – modulators of SUMO1 protein-protein interactions, primary screen, biochemical, uHTS. Small ubiquitin-related modifier 1 (Homo sapiens), P63165. SUMO1 binding to a labelled peptide, TR-FRET, 1 h. inhibition, % at 20 µM. hit rate 0.33% among 360,000. AID 602429, 2012; in the data active = inhibition above about 37%
# CSN deneddyl inh – inhibitors of CSN-mediated cullin deneddylation, primary screen, biochemical, fluorescence polarization, uHTS. hit rate 0.38% among 360,000. AID 651999, 2013. Purified CSN, SCF-Nedd8-OG deneddylation. inhibition, % at 12.5 µM;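 active = pattern-corrected inhibition above about 35%, with an unprinted fluorescence ratio check between 0.5 and 1.5, limit read from the data, passing the limit was not always enough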;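 also: 0% = enzyme with substrate and 100% = substrate without enzyme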
# Target sequence (Q92905 whole entry, looked up, one chain of several): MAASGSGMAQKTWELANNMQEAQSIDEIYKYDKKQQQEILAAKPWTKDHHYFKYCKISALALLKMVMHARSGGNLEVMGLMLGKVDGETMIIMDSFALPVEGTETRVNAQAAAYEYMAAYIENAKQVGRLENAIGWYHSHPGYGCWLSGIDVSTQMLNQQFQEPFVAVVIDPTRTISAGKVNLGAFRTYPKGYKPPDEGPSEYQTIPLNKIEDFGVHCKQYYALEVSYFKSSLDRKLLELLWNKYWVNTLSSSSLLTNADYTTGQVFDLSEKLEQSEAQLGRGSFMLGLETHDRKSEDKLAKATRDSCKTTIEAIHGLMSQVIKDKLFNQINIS
#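 assay system = purified human Csn5 enzyme expressed in HEK293T cells | amount = 0.24 nM enzyme | buffer or medium = Tris/NaCl/DTT buffer, pH 7.5 | reagent = 10 nM SCFSkp2-Nedd8OG | compound = one concentration, 12.5 µM, 0.25% DMSO | times = 90 min reaction at room temperature | signal = FP | read-out basis = % inhibition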
# MT1-MMP act inh – blockers of MT1-MMP proenzyme processing, primary screen, HT1080 RFP-PRO-GFP cells, GFP/RFP fluorescence; GFP/RFP ratio fluorescence, overnight; percent of plate control window, DMSO zero; GFP/RFP ratio change, % at 20 µM; Matrix metalloproteinase-14 (Homo sapiens), P50281; hit rate 0.061% among 360,000;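 active = GFP/RFP ratio change of at least 30% with cell ATP level not reduced by more than half and red fluorescence within 50% of control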
#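 Assay system: HT1080 RFP-PRO-GFP cells. Benchmarks: DMSO vehicle wells and RFP-L50D-GFP reporter cell wells. Times: overnight cell settling, then overnight compound exposure, 37 °C, 5% CO2. Compound: 20 µM single dose, 1% DMSO. Read-out basis: GFP/RFP fluorescence ratio.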
# Rpn11 block – Rpn11 (PSMD14) deubiquitinase inhibitors, primary screen, biochemical, fluorescence polarization, uHTS; human 26S proteasome, Ub4-pepOG fluorescence polarization; 20S core pre-blocked with epoxomicin; inhibition, % at 20 µM; hit rate 0.59% among 360,000; AID 588493, 2011;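 active = inhibition at 20 µM, scaled to each plate's controls, above about 33%, limit read from the data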
# Target sequence (O00487 whole entry, looked up): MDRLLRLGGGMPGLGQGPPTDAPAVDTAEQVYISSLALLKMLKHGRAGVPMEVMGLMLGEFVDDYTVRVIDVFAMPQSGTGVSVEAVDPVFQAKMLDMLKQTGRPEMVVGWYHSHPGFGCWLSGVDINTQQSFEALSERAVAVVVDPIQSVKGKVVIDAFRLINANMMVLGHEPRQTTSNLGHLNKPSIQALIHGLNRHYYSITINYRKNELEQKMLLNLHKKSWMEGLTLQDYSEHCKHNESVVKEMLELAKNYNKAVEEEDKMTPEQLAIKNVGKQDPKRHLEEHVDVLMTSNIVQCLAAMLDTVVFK
# Numbers without * were called inactive; · = no result shown. Most compounds without a hit are left out; they make up all but 2.3% or so of the library.
SMILES,SKN-1 inh,DNMT1 inh,SUMO1-SIM PPI,CSN deneddyl inh,MT1-MMP act inh,Rpn11 block
CCn1c(CCC(=O)Nc2nc3c(s2)CCCC3)nc2cc(S(=O)(=O)N(C)C)ccc21,54.5*,-7.6,0.4,1.0,-1.6,10.1
COc1ccc(N(C(=O)CNC(=O)c2ccco2)C(C(=O)NC2CCCCC2)c2cccnc2)cc1 (stereo unspecified),37.5*,-1.0,-1.8,2.0,-2.2,-2.5
O=S(=O)(O)c1cc(O)ccc1O,9.4,-3.9,-5.8,1.1,2.6,-3.2
CCOC(=O)C1(C)CCN1C(=O)c1cccs1 (stereo unspecified),8.2,-0.3,3.2,1.8,1.5,1.3
CN1/C(=C\C(=S)Nc2ccccc2)C(C)(C)c2ccccc21,29.1,-7.4,-0.9,7.6,16.5,2.9
O=C(COc1c(Br)cc(Br)c2cccnc12)Nc1ccccc1F,0.2,32.9,47.1*,0.9,2.7,5.8
CN(C(=O)c1ccco1)c1nc(-c2ccccc2)cs1,40.1*,2.4,-1.4,3.1,1.0,-2.5
Nc1ccc2nc3c(=O)n(CCc4ccccc4)c(=O)[nH]c3nc2c1,-22.7,51.0*,-36.0,-78.1,-142.5,-118.5
CCN(CC(=O)NCc1ccc(F)cc1)Cc1nc2cc(Cl)ccc2c(=O)[nH]1,64.6*,-1.2,-1.0,3.2,-6.6,3.1
C(=Cc1c[nH]c2ccccc12)c1nccc2ccccc12,48.4*,-14.9,-37.1,14.7,-72.7,38.9
O=C(COc1ccccc1)N[C@@H]1c2ccccc2CC[C@@H]1O,-5.8,-2.2,4.9,56.6*,4.1,-1.5
N#Cc1ccc(C(=O)N2CCCCC2c2cc(C(=O)Nc3ccc4c(c3)OCO4)no2)cc1 (stereo unspecified),8.4,1.2,-2.4,-0.1,-3.1,2.0
O=C(COC(=O)[C@@H]1CCCN1C(=O)c1cccs1)NCCc1ccccc1,35.8*,2.6,0.0,1.8,-3.7,-5.0
Cc1c(C)c2ccc(OCC(=O)NCCc3c[nH]c4ccccc34)cc2oc1=O,7.9,-1.3,7.6,-2.4,4.1,6.0
CC(=O)NC(c1ccc(F)c(F)c1)c1nc(-c2ccccc2C)cs1 (stereo unspecified),6.3,0.7,0.3,3.0,-5.8,-2.2
COc1ccc(/C=C/C(=O)Nn2cnnc2)cc1,6.6,3.9,-2.1,-10.4,4.1,0.1
Oc1ccc(CCNc2c3ccccc3nc3ccccc23)cc1O,2.6,78.6*,-13.9,6.0,15.5,-1.1
CC1(C(=O)NS(=O)(=O)c2cccc(C#N)c2)CCN1C(=O)CC1CCCC1 (stereo unspecified),-1.8,10.3,1.5,-0.8,-1.1,-4.6
Cc1ccccc1N=Nc1c(O)[nH]c2ccccc12,18.6,-3.0,-28.0,-0.9,-8.8,7.4
CCCCCC(=O)Nc1nc(C)c(-c2csc(Nc3cc(OC)ccc3OC)n2)s1,19.6,-38.1,-1.1,-3.5,-1.0,9.6
Cc1ccc2c(c1)C(c1ccccc1)N(C(=O)c1ccc(Br)o1)CC(=O)N2 (stereo unspecified),7.2,2.6,-0.3,-4.4,-14.3,4.5
COc1ccc(/C=C2\SC(=N)N(c3nccs3)C2=O)cc1OC,4.9,-0.3,8.6,5.7,5.5,20.9
FC(F)(F)c1nc2ccccc2nc1N/N=C\c1ccccc1,37.3*,-3.6,-21.3,6.3,6.7,2.9
Cc1ccc(-c2nnc(-c3cccnc3)o2)cc1,0.9,1.2,1.0,3.5,-1.0,0.9
O=C1CCCC2=C1C(c1ccc(O)c(O)c1)Nc1ccc3ccccc3c12 (stereo unspecified),-5.3,-7.5,-15.9,-3.5,-6.9,-6.2
SMILES,SKN-1 inh,DNMT1 inh,SUMO1-SIM PPI,CSN deneddyl inh,MT1-MMP act inh,Rpn11 block
O=[N+]([O-])c1cccc(-c2c(-c3ccccc3)ncc3cc(F)ccc23)c1,37.1*,-4.1,-16.7,-2.7,-1.1,0.5
CC(C)NC(=O)C1(C)CN(S(C)(=O)=O)CC(=O)N1CC(F)(F)F (stereo unspecified),3.0,·,-3.5,1.4,4.4,·
COc1ccccc1C(=O)Nc1ccc(Br)cc1C,54.0*,-6.6,-2.6,-12.1,-8.1,-3.8
COc1cc(/C=C2\C(=O)N(c3ccc(NC(C)=O)cc3)N=C2c2ccccc2)ccc1O,11.7,-4.0,-4.7,5.7,6.4,9.7
Cc1nnc2c(NCC(C)c3ccccc3)nc3ccccc3n12 (stereo unspecified),9.1,2.6,48.3*,-0.9,12.2,5.6
CCOC(=O)[C@]12CCC=C1N(Cc1ccc3c(c1)OCO3)C(=O)[C@H](CC(=O)NCCC(C)C)C2,10.3,·,-2.3,0.6,0.3,·
O=C(COc1ccc([N+](=O)[O-])cc1)NC(C(=O)O)C(O)c1cccc([N+](=O)[O-])c1 (stereo unspecified),6.3,-0.1,-14.2,53.1*,-2.4,-2.4
N#Cc1ccsc1NC(=O)c1cccc(-n2cnnn2)c1,24.0,-3.0,10.0,38.0*,-1.0,·
N#CC(=Cc1cccs1)c1nc(-c2ccc(Cl)cc2)cs1,61.8*,-2.2,0.4,-3.5,-5.0,23.5
Cc1ccc(NC(=O)CN2C(=O)S/C(=C\c3ccc(-c4cccc(C(=O)O)c4C)o3)C2=O)cc1C,-3.7,53.3*,11.1,24.8,-6.1,22.3
CC(=O)NC1(C)CCC2CC1C(C)=NC2(C)C (stereo unspecified),7.6,-8.4,4.0,4.0,5.8,1.8
O=C(Nc1ccc2c(c1)CN(Cc1ccco1)CC2)C1CCCO1 (stereo unspecified),37.3*,-3.0,-2.2,-4.2,-6.4,4.1
O=c1cc(-c2ccccc2)oc2ccc3ccccc3c12,36.4*,1.4,-24.8,0.1,-4.2,-1.2
Cc1ccccc1OCC(=O)Nc1ccc(N2CCOCC2)cc1N1CCOCC1,4.1,-6.2,2.4,-1.1,1.8,3.6
Cc1ccc(-c2csc3nc[nH]c(=O)c23)cc1,4.6,-2.9,8.6,-3.3,9.5,0.3
